Laboratory results: ChEMBL document CHEMBL4765454, “Betulinic acid derived amides are highly cytotoxic, apoptotic and selective” (Eur J Med Chem, 2020)
Active and inactive are the calls of the source. The rule behind the calls is not given here.

Legend:
A-375 [1] = assay: Cytotoxicity against human A-375 cells assessed as reduction in cell viability incubated for 72 hrs by SRB assay; type: functional, cell-based; conditions: Homo sapiens, A-375, 72 h; read-out: EC50
HT-29 = assay: Cytotoxicity against human HT-29 cells assessed as reduction in cell viability incubated for 72 hrs by SRB assay; type: functional, cell-based; conditions: Homo sapiens, HT-29, 72 h; read-out: EC50
MCF7 = assay: Cytotoxicity against human MCF7 cells assessed as reduction in cell viability incubated for 72 hrs by SRB assay; type: functional, cell-based; conditions: Homo sapiens, MCF7, 72 h; read-out: EC50
A2780 = assay: Cytotoxicity against human A2780 cells assessed as reduction in cell viability incubated for 72 hrs by SRB assay; type: functional, cell-based; conditions: Homo sapiens, A2780, 72 h; read-out: EC50
FaDu = assay: Cytotoxicity against human FaDu cells assessed as reduction in cell viability incubated for 72 hrs by SRB assay; type: functional, cell-based; conditions: Homo sapiens, FaDu, 72 h; read-out: EC50
NIH3T3 = assay: Cytotoxicity against mouse NIH3T3 cells assessed as reduction in cell viability incubated for 72 hrs by SRB assay; type: cell-based; conditions: Mus musculus, NIH3T3, 72 h; read-out: EC50
[2] = Selectivity ratio of EC50 for mouse NIH3T3 cells to EC50 for human HT-29 cells; type: toxicity; conditions: NIH3T3 cells versus HT-29 cells, read-out: Ratio EC50
[3] = Selectivity ratio of EC50 for mouse NIH3T3 cells to EC50 for human MCF7 cells; type: toxicity; conditions: NIH3T3 cells versus MCF7 cells, read-out: Ratio EC50
[4] = Selectivity ratio of EC50 for mouse NIH3T3 cells to EC50 for human A2780 cells; type: toxicity; conditions: NIH3T3 cells versus A2780 cells, read-out: Ratio EC50
[5] = Selectivity ratio of EC50 for mouse NIH3T3 cells to EC50 for human FaDu cells
A-375 [6] = assay: Induction of apoptosis in human A375 cells assessed as necrotic cells at 4.8 uM measured after 24 hrs by Annexin V-FITC/propidium iodide staining based flow cytometry (reference value: 0.331%); type: functional
A-375 [7] = assay: Induction of apoptosis in human A375 cells assessed as late apoptotic cells at 4.8 uM measured after 24 hrs by Annexin V-FITC/propidium iodide staining based flow cytometry (reference value: 7.352%); type: functional
A-375 [8] = assay: Induction of apoptosis in human A375 cells assessed as viable cells at 4.8 uM measured after 24 hrs by Annexin V-FITC/propidium iodide staining based flow cytometry (reference value: 90.123%); type: functional; conditions: read-out: Activity
A-375 [9] = assay: Induction of apoptosis in human A375 cells assessed as early apoptotic cells at 4.8 uM measured after 24 hrs by Annexin V-FITC/propidium iodide staining based flow cytometry (reference value: 2.194%); type: functional
A-375 [10] = assay: Induction of apoptosis in human A375 cells assessed as necrotic cells at 4.8 uM measured after 48 hrs by Annexin V-FITC/propidium iodide staining based flow cytometry (reference value: 0.547%); type: functional
A-375 [11] = assay: Induction of apoptosis in human A375 cells assessed as late apoptotic cells at 4.8 uM measured after 48 hrs by Annexin V-FITC/propidium iodide staining based flow cytometry (reference value: 5.108%); type: functional
A-375 [12] = assay: Induction of apoptosis in human A375 cells assessed as viable cells at 4.8 uM measured after 48 hrs by Annexin V-FITC/propidium iodide staining based flow cytometry (reference value: 92.723%); type: functional; conditions: read-out: Activity
A-375 [13] = assay: Induction of apoptosis in human A375 cells assessed as early apoptotic cells at 4.8 uM measured after 48 hrs by Annexin V-FITC/propidium iodide staining based flow cytometry (reference value: 1.622%); type: functional
A-375 [14] = assay: Induction of apoptosis in human A375 cells at 4.8 uM measured after 24 hrs by microscopic analysis; type: functional, cell-based
Method in brief: (§1)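 A375 cells treated at 3.0, 4.8 or 6.2 µM and inspected by light microscopy after 24 h or 48 h. Cell number and morphology were scored for apoptotic features: shrinkage, strangulation and blebbing.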

A-375 [15] = assay: Induction of apoptosis in human A375 cells assessed as cell shrinkage at 4.8 uM measured after 48 hrs by microscopic analysis; type: functional, cell-based; method in brief: as §1
A-375 [16] = assay: Induction of apoptosis in human A375 cells assessed as strangulation at 4.8 uM measured after 48 hrs by microscopic analysis; type: functional, cell-based; method in brief: as §1
A-375 [17] = assay: Induction of apoptosis in human A375 cells assessed as blebbing at 4.8 uM measured after 48 hrs by microscopic analysis; type: functional, cell-based; method in brief: as §1
A-375 [18] = assay: Cell cycle arrest in human A375 cells assessed as accumulation at subG1 phase measured after 24 hrs by propidium iodide staining based flow cytometry (reference value: 0.46%); type: functional
A-375 [19] = assay: Cell cycle arrest in human A375 cells assessed as accumulation at G1 phase measured after 24 hrs by propidium iodide staining based flow cytometry (reference value: 44.59%); type: functional
A-375 [20] = assay: Cell cycle arrest in human A375 cells assessed as accumulation at S phase measured after 24 hrs by propidium iodide staining based flow cytometry (reference value: 47.46%); type: functional
A-375 [21] = assay: Cell cycle arrest in human A375 cells assessed as accumulation at G2/M phase measured after 24 hrs by propidium iodide staining based flow cytometry (reference value: 7.48%); type: functional
A-375 [22] = assay: Cell cycle arrest in human A375 cells assessed as accumulation at subG1 phase measured after 48 hrs by propidium iodide staining based flow cytometry (reference value: 0.57%); type: functional
A-375 [23] = assay: Cell cycle arrest in human A375 cells assessed as accumulation at G1 phase measured after 48 hrs by propidium iodide staining based flow cytometry (reference value: 57.3%); type: functional
A-375 [24] = assay: Cell cycle arrest in human A375 cells assessed as accumulation at S phase measured after 48 hrs by propidium iodide staining based flow cytometry (reference value: 31.3%); type: functional
A-375 [25] = assay: Cell cycle arrest in human A375 cells assessed as accumulation at G2/M phase measured after 48 hrs by propidium iodide staining based flow cytometry (reference value: 10.83%); type: functional
A-375 [26] = assay: Induction of apoptosis in human A375 cells assessed as necrotic cells at 3 uM measured after 24 hrs by Annexin V-FITC/propidium iodide staining based flow cytometry (reference value: 0.331%); type: functional
A-375 [27] = assay: Induction of apoptosis in human A375 cells assessed as late apoptotic cells at 3 uM measured after 24 hrs by Annexin V-FITC/propidium iodide staining based flow cytometry (reference value: 7.352%); type: functional
A-375 [28] = assay: Induction of apoptosis in human A375 cells assessed as viable cells at 3 uM measured after 24 hrs by Annexin V-FITC/propidium iodide staining based flow cytometry (reference value: 90.123%); type: functional; conditions: read-out: Activity
A-375 [29] = assay: Induction of apoptosis in human A375 cells assessed as early apoptotic cells at 3 uM measured after 24 hrs by Annexin V-FITC/propidium iodide staining based flow cytometry (reference value: 2.194%); type: functional
A-375 [30] = assay: Induction of apoptosis in human A375 cells assessed as necrotic cells at 3 uM measured after 48 hrs by Annexin V-FITC/propidium iodide staining based flow cytometry (reference value: 0.547%); type: functional
A-375 [31] = assay: Induction of apoptosis in human A375 cells assessed as late apoptotic cells at 3 uM measured after 48 hrs by Annexin V-FITC/propidium iodide staining based flow cytometry (reference value: 5.108%); type: functional
A-375 [32] = assay: Induction of apoptosis in human A375 cells assessed as viable cells at 3 uM measured after 48 hrs by Annexin V-FITC/propidium iodide staining based flow cytometry (reference value: 92.723%); type: functional; conditions: read-out: Activity
A-375 [33] = assay: Induction of apoptosis in human A375 cells assessed as early apoptotic cells at 3 uM measured after 48 hrs by Annexin V-FITC/propidium iodide staining based flow cytometry (reference value: 1.622%); type: functional
A-375 [34] = assay: Induction of apoptosis in human A375 cells at 3 uM measured after 24 hrs by microscopic analysis; type: functional, cell-based; method in brief: as §1
A-375 [35] = assay: Induction of apoptosis in human A375 cells assessed as cell shrinkage at 3 uM measured after 48 hrs by microscopic analysis; type: functional, cell-based; method in brief: as §1
A-375 [36] = assay: Induction of apoptosis in human A375 cells assessed as strangulation at 3 uM measured after 48 hrs by microscopic analysis; type: functional, cell-based; method in brief: as §1
A-375 [37] = assay: Induction of apoptosis in human A375 cells assessed as blebbing at 3 uM measured after 48 hrs by microscopic analysis; type: functional, cell-based; method in brief: as §1

Row | Structure (SMILES) | EC50 (A-375 [1]) | EC50 (HT-29) | EC50 (MCF7) | EC50 (A2780) | EC50 (FaDu) | EC50 (NIH3T3) | selectivity ratio [2] | selectivity ratio [3] | selectivity ratio [4] | Ratio EC50 [5] | Activity (A-375 [18]) | Activity (A-375 [19]) | Activity (A-375 [20]) | Activity (A-375 [21]) | Activity (A-375 [22]) | Activity (A-375 [23]) | Activity (A-375 [24]) | Activity (A-375 [25]) | other results
1 | C=C(C)[C@@H]1CC[C@]2(C(=O)Nc3cccc4ncccc34)CC[C@]3(C)[C@H](CC[C@@H]4[C@@]5(C)C[C@H](OC(C)=O)[C@H](OC(C)=O)C(C)(C)[C@@H]5CC[C@]43C)[C@@H]12 | 2.9 µM | > 30 µM | 6.26 µM | 3.24 µM | 3.49 µM | > 120 µM | 4 | 19.2 | 37 | 34.4 | 3.53% | 37.51% | 58.53% | 0.43% | 11.49% | 31.39% | 57.06% | 0% | Activity (A-375 [6]): 0.749%; Activity (A-375 [7]): 10.295%; viability at 4.8 µM (A-375 [8]): 80.4%; Activity (A-375 [9]): 6.495%; Activity (A-375 [10]): 1.342%; Activity (A-375 [11]): 12.388%; viability at 4.8 µM (A-375 [12]): 67.4%; Activity (A-375 [13]): 18.861%; Activity (A-375 [14]): Active; Activity (A-375 [15]): Active; Activity (A-375 [16]): Active; Activity (A-375 [17]): Active
2 | C=C(C)[C@@H]1CC[C@]2(C(=O)Nc3cncc4ccccc34)CC[C@]3(C)[C@H](CC[C@@H]4[C@@]5(C)CC[C@H](OC(C)=O)C(C)(C)[C@@H]5CC[C@]43C)[C@@H]12 | 1.48 µM | > 30 µM | 4.65 µM | 2.16 µM | 2.26 µM | > 135 µM | 4.5 | 29 | 62.5 | 59.7 | 2.38% | 61.06% | 36.56% | 0% | 23.32% | 41.85% | 34.84% | 0% | Activity (A-375 [26]): 0.351%; Activity (A-375 [27]): 9.649%; viability at 3 µM (A-375 [28]): 83.5%; Activity (A-375 [29]): 8.551%; Activity (A-375 [30]): 1.115%; Activity (A-375 [31]): 21.382%; viability at 3 µM (A-375 [32]): 33.2%; Activity (A-375 [33]): 44.309%; Activity (A-375 [34]): Active; Activity (A-375 [35]): Active; Activity (A-375 [36]): Active; Activity (A-375 [37]): Active
